# Data reported in ChEMBL document CHEMBL5032502, “Syntheses, Biological Evaluations, and Mechanistic Studies of Benzo[c][1,2,5]oxadiazole Derivatives as Potent PD-L1 Inhibitors with In Vivo Antitumor Activity” (J Med Chem, 2021).
# Active and inactive are the calls of the source. The calls are words filed in the database; no cut-off is given here.
# What was measured:
# [1] = Half life in Sprague-Dawley rat at 9 mg/kg, iv measured upto 24 hrs by LC-MS analysis; type: ADME, organism-based; details: in vivo
# Method in brief: (§1)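 Male animals fasted 12 h before dosing. Plasma levels measured by LC-MS, with the prodrug quantified as the parent acid. Mean ± SEM, n = 3.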
# [2] = Cmax in Sprague-Dawley rat at 9 mg/kg, iv measured upto 24 hrs by LC-MS analysis; type: ADME, organism-based; design: route intravenous, dose 9 mg/kg, time <=24; details: in vivo; method in brief: as §1
# [3] = AUC (0 to t) in Sprague-Dawley rat at 45 mg/kg, po measured upto 24 hrs by LC-MS analysis; type: ADME, organism-based; design: route oral, dose 45 mg/kg, time <=24; details: in vivo; method in brief: as §1
# [4] = Oral bioavailability in Sprague-Dawley rat at 45 mg/kg measured upto 24 hrs by LC-MS analysis; type: ADME, organism-based; details: in vivo
# Method in brief: (§2)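 Male Sprague-Dawley rats or C57BL/6 mice fasted 12 h before dosing, given oral (po) or intravenous (iv) doses. Plasma levels measured by LC-MS. Parameters reported as mean ± SEM, n = 3.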
# [5] = Acute toxicity in C57BL/6 mouse assessed as body weight loss at 2000 mg/kg, po observed for 30 days; type: organism-based; details: in vivo, 720 h, time 30 day
# Method in brief: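 Healthy C57BL/6 mice got a single oral 2000 mg/kg dose. Mortality and body weight were then recorded over a 30-day observation period.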
# [6] = Subacute toxicity in C57BL/6 mouse assessed as mortality at 2000 mg/kg, po observed for 30 days; type: organism-based; details: in vivo, 720 h, time 30 day
# [7] = Toxicity in C57BL/6 mouse assessed as effect on AST level at 2000 mg/kg, po observed for 30 days; type: organism-based; details: in vivo, 720 h, time 30 day
# B16-F10 [8] = experiment: Antitumor activity against mouse B16-F10 cells implanted in C57BL/6 mouse assessed as tumor growth inhibition at 45 mg/kg, po measured after 18 days; type: functional; details: 432 h, time 18 day, read-out: TGI
# Method in brief: (§3)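 Female C57BL/6J mice, 8 weeks old, injected dorsally with 1 × 10⁶ B16-F10 cells in PBS. Daily oral gavage started the same day (day 1), in 0.5% CMC-Na vehicle. Tumour size and body weight recorded daily, volume = 0.5 × L × W². Sacrifice on day 18, tumours excised and weighed. TGI = (1 − Vt/Vv) × 100.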
# B16-F10 [9] = experiment: Antitumor activity against mouse B16-F10 cells implanted in C57BL/6 mouse assessed as tumor weight at 15 mg/kg, po measured after 18 days (reference value: 1.76 gm); type: functional; details: time 18 day; method in brief: as §3
# B16-F10 [10] = experiment: Antitumor activity against mouse B16-F10 cells implanted in C57BL/6 mouse assessed as tumor weight at 45 mg/kg, po measured after 18 days (reference value: 1.76 gm); type: functional; details: time 18 day; method in brief: as §3
# MC-38 [11] = experiment: Antitumor activity against mouse MC38 cells implanted in C57BL/6 mouse assessed as tumor growth inhibition at 50 mg/kg, po measured after 14 days; type: functional; details: MC-38, po, 336 h, time 14 day, read-out: TGI
# MC-38 [12] = experiment: Antitumor activity against mouse MC38 cells implanted in C57BL/6 mouse assessed as tumor growth inhibition at 150 mg/kg, po measured after 14 days; type: functional; details: MC-38, po, 336 h, time 14 day, read-out: TGI
# MC-38 [13] = experiment: Antitumor activity against mouse MC38 cells implanted in C57BL/6 mouse assessed as tumor growth inhibition at 300 mg/kg, po measured after 18 days; type: functional; details: MC-38, po, 432 h, time 18 day, read-out: TGI
# Method in brief: (§4)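 Female C57BL/6J mice, 8 weeks old, injected dorsally with 1 × 10⁶ MC38 cells in PBS. At 50 mm³, randomized to CMC-Na vehicle, 50, 150 or 300 mg/kg by daily oral gavage. Tumours measured every two days, volume = 0.5 × L × W². Sacrifice after 18 days of treatment. TGI = (1 − Vt/Vv) × 100. n = 8−10.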
# MC-38 [14] = experiment: Antitumor activity against mouse MC38 cells implanted in C57BL/6 mouse assessed as tumor growth inhibition at 150 mg/kg, po measured after 18 days; type: functional; details: MC-38, po, 432 h, time 18 day, read-out: TGI; method in brief: as §4
# MC-38 [15] = experiment: Antitumor activity against PD-L1 humanized mouse MC38 cells implanted in PD-L1 humanized C57BL/6 mouse assessed as tumor growth inhibition at 50 mg/kg, po measured after 30 days; type: functional; details: MC-38, po, 720 h, time 30 day, read-out: TGI
# Method in brief: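 PD-L1-humanized C57BL/6 mice given 1 × 10⁶ MC38-hPD-L1(Tg)-mPDL1(KO) cells in the right flank. Once tumours reached 50 mm³, randomized into three groups: CMC-Na vehicle, 25 or 50 mg/kg by daily oral gavage for 30 days. TGI from mean tumour volume of treated versus vehicle groups. n = 6.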
# MC-38 [16] = experiment: Antitumor activity against PD-L1 humanized mouse MC38 cells implanted in PD-L1 humanized C57BL/6 mouse assessed as tumor growth inhibition at 25 mg/kg, po measured after 27 days; type: functional; details: MC-38, po, 648 h, time 27 day, read-out: TGI
# Method in brief: (§5)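 Female PD-L1-humanized C57BL/6 mice, 6 weeks old, injected in the right flank with 1 × 10⁶ MC38-hPD-L1(Tg)-mPDL1(KO) cells in PBS. At 50 mm³ tumours, animals randomized to 0.5% CMC-Na vehicle or drug by daily oral gavage. Tumours measured twice weekly, volume = 0.5 × L × W². Sacrifice on day 27. TGI = (1 − Vt/Vv) × 100. n = 8.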
# MC-38 [17] = experiment: Antitumor activity against PD-L1 humanized mouse MC38 cells implanted in PD-L1 humanized C57BL/6 mouse assessed as tumor growth inhibition at 5 mg/kg, po measured after 27 days; type: functional; details: MC-38, po, 648 h, time 27 day, read-out: TGI; method in brief: as §5
# MC-38 [18] = experiment: Antitumor activity against mouse MC38 cells xenografted in C57BL/6 mouse assessed as reduction in gMDSC cells at 25 mg/kg, po by flow cytometry analysis; type: functional, organism-based
# Method in brief: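 Tumours taken from PD-L1-humanized mice carrying MC38-hPD-L1 tumours and dosed orally at 5 or 25 mg/kg daily. Tissue digested to single cells, red cells lysed with ACK buffer, Fc blocked. Surface stain 60 min for CD45, CD3, CD4, CD8, CD335, CD11b, Ly6G, Ly6C and F4/80, with a viability dye. Intracellular FOXP3 stain after permeabilization. Mean ± SEM, n = 7−8, one-way ANOVA.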
# [19] = Cmax in C57BL/6 mouse at 10 mg/kg, po measured upto 24 hrs by LC-MS analysis; type: ADME, organism-based; design: route oral, dose 10 mg/kg, time <=24; details: in vivo; method in brief: as §1
# [20] = Oral bioavailability in C57BL/6 mouse at 10 mg/kg measured upto 24 hrs by LC-MS analysis; type: ADME, organism-based; details: in vivo; method in brief: as §2
structure (smiles),measurement,setting,value
CCOC(=O)[C@@H](CO)NCc1cc(Cl)c(OCc2cccc(-c3ccccc3)c2Br)cc1OCc1ccc2nonc2c1.Cl,half-life,[1],5.02 h
same,Cmax,[2],13000 ng/mL
same,AUC(0-t) at 24 h,[3],2860 ng·h/mL
same,bioavailability,[4],9.12%
same,Activity,[5],Non-Toxic
same,Activity,[6],Non-Toxic
same,Activity,[7],Non-Toxic
same,inhibition in vivo at 45 mg/kg,B16-F10 [8],70.7%
same,Activity,B16-F10 [9],1.27 g
same,Activity,B16-F10 [10],0.79 g
same,inhibition in vivo at 50 mg/kg,MC-38 [11],50.9%
same,inhibition in vivo at 150 mg/kg,MC-38 [12],58.2%
same,inhibition in vivo at 300 mg/kg,MC-38 [13],48.9%
same,inhibition in vivo at 150 mg/kg,MC-38 [14],55.1%
same,inhibition in vivo at 50 mg/kg,MC-38 [15],30.8%
same,inhibition in vivo at 25 mg/kg,MC-38 [16],32.5%
same,inhibition in vivo at 5 mg/kg,MC-38 [17],19.3%
same,Activity,MC-38 [18],Active
same,Cmax,[19],150 ng/mL
same,bioavailability,[20],7.7%
